Screening results: PubChem BioAssay, several laboratories
GRK2 inh: compounds blocking aptamer binding on GRK2 – biochemical, human GRK2, bead flow cytometry, HTS, primary screen | Beta-adrenergic receptor kinase 1 (Homo sapiens), P25098 | FAM-aptamer displacement from GRK2 | inhibition of aptamer binding, % at 10 µM | actives 0.59% (n = 330,000) | AID 488847, 2010;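 active = inhibition of aptamer binding above 40%, roughly 3 SD of noise, on plates passing a quality check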;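 note: median bead fluorescence of bound FAM aptamer so fluorescent compounds give negative values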
procasp3 activ: activators of human procaspase-3 D3A mutant, primary screen, biochemical, absorbance, PC-3 D3A mutant, single concentration; Caspase-3 (Homo sapiens), P42574; recombinant procaspase-3 D3A, Ac-DEVD-pNA absorbance 405 nm; activation, % at 8.5 µM; actives 0.11% (n = 330,000); AID 463141, 2010;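 active = activation above the mean of all tested compounds plus 3 SD, cut at about 21% in these data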;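 note: 0% = DMSO alone and 100% = DMSO wells spiked with extra 5 µM PC-3 D3A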
Target sequence (P42574 whole entry D9A/D28A/D175A): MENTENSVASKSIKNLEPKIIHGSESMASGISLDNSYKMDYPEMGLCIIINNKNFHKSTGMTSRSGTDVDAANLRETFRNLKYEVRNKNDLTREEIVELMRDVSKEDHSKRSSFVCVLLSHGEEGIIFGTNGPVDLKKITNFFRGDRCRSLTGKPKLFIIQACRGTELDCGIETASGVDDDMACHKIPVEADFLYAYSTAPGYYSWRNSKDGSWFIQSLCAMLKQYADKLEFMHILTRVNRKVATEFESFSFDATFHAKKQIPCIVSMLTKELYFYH
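Assay system – Procaspase-3 D3A mutant · Benchmarks – DMSO low control, extra-enzyme high control · Technique – 405 nm absorbance of p-nitroaniline, reads at 0 and 120 min · Doses – 8.5 µM nominal · Measure – % activation between DMSO and enzyme-spiked controls · Also added – Ac-DEVD-pNA chromogenic peptide substrate · Schedule – 1 h compound preincubation, 2 h substrate hydrolysis at 25 °C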
proCasp7 act: procaspase-7 activators, primary screen, counter-screen for procaspase-3 activator project, biochemical, absorbance, HTS, human; activation, % at 8.5 µM; recombinant procaspase-7, Ac-DEVD-pNA absorbance 405 nm; D23A/D198A/D206A triple mutant, cannot self-cleave; scale: DMSO 0, 5 µM enzyme 100; actives 0.093% (n = 330,000); Caspase-7 (Homo sapiens), P55210;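 active = percent activation above the screen-wide mean plus 3 SD, cut at about 25% in these data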
Target sequence (P55210 whole entry D23A/D198A/D206A): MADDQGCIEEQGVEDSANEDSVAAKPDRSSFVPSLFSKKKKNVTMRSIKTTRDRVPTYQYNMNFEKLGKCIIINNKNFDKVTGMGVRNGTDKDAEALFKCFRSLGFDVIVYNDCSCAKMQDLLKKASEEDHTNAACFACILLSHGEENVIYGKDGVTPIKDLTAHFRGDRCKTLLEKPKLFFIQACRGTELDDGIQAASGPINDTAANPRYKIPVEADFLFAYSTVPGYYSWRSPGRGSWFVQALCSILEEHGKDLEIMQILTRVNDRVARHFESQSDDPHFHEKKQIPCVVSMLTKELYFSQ
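Assay system – Uncleavable procaspase-7 mutant enzyme · Quantity – 2 µM procaspase-7 mutant as dispensed · Times – 1 h preincubation, 2 h reaction · Dosing – single nominal 8.5 µM compound dose, 0.8% DMSO final · Buffer or medium – Zinc-free 50 mM HEPES buffer, pH 7.4, with NaCl and Triton X-100 · Detection – Epi-absorbance of released pNA at 405 nm, two timepoints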
CaV13 ICDI inh: Disruptors of the CACNA1D IQ motif to Ca2+-dependent inactivation inhibitor domain association, primary screening, Förster resonance energy transfer in intact living … | AID 743397 | actives 0.098% (n = 340,000) | inhibition, % at 12.3 µM | HEK cells, CFP/YFP FRET ICDI-IQ, plate reader, 10 min; percent FRET-ratio fall versus neutral wells;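 active = mean replicate inhibition of at least 30% and at least 1% of replicates passing that level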;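 note: 0% = median of the neutral control wells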
aDG glyco act: activators of alpha-DG glycosylation, primary screen, uHTS, Pro5-aDG cells, AlphaScreen. alpha-DG glycosylation AlphaScreen (IIH6); 0% Pro5, 100% B10-LARGE cell signal. activation, % at 10 µM. actives 0.22% (n = 360,000);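 active = activation of at least 8% versus controls, or a plate z-score of at least 8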;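 note: Pro5 are CHO cells carrying HIG-tagged alpha-DG that lacks glycosylation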
T cell modulator: modulators of CD8 T cell-vesicle binding, primary screen, mouse 2C CD8+ T cells, flow cytometry; response (vesicle binding), % at 7 µM; actives 0.068% (n = 330,000); 2C CD8+ T cell-vesicle binding; hits give low values; AID 2052, 2009;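 active = response, share of CD8 T cells binding vesicles, and their 90th percentile fluorescence all below set limits, cut at about 80% in these data, passing the limit was not always enough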;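 note: values below 100% mean blocked vesicle binding to the CD8+ T cells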
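Also added: QL9-peptide-loaded Drosophila micro-vesicles bearing Ld, ICAM-1 and B7-1; Test system: purified 2C TCR transgenic mouse naive CD8+ T cells; Measured by: cytometric PE anti-B7-1 and Alexa647 anti-CD8 signals after 1% paraformaldehyde fixation; Timing: binding step 1.5 h, 37 °C, antibody labelling 20 min, ice.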
GRK2 inh confirm: GRK2 aptamer-displacing inhibitors, retest, confirmation, biochemical, cherry pick 1, bead flow cytometry | actives 4% (n = 2,000) | aptamer displacement, % at 10 µM | AID 504451, 2011 | bead-bound GRK2, FAM-aptamer displacement | shares compounds with GRK2 inh;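 active = aptamer displacement above 40%, near three times the noise of non-fluorescent compounds, on plates passing quality checks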;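 note: negative values mostly reflect intrinsic compound fluorescence rather than true enhancement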
Aptamer quench SP: quenches fluorescent RNA aptamer, GRK2 hit artifact; 2,000 tested, under 10 active; shares compounds with GRK2 inh; AID 504580; fluorescence response (% of DMSO), % at 10 µM; Carboxyfluorescein RNA aptamer on beads, flow cytometry quenching; hits give low values;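 active = compounds that quench the bead-bound fluorescent RNA probe, cutting fluorescence to under half of the solvent control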;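 note: counterscreen run without GRK2 so only probe quenching by compound is measured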
GRK2 CP2: GRK2 aptamer-displacing inhibitors, hit retest, confirmation, biochemical, cherry pick 2, bead flow cytometry; 360 tested, under 10 active; inhibition of aptamer binding, % at 10 µM; bead-bound GRK2, FAM-aptamer displacement; AID 504782, 2011; shares compounds with GRK2 inh;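 active = inhibition of aptamer binding above 40%, about triple the noise seen with nonglowing compounds, on plates passing quality control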;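 note: negative values mostly come from compounds that fluoresce themselves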
FAM quench SP: aptamer fluorescence quenching in GRK2 counter-screen. shares compounds with GRK2 inh. carboxyfluorescein RNA aptamer beads, flow cytometry quenching; hits give low values. fluorescence response vs DMSO, % at 10 µM. 360 tested, under 10 active. AID 588494;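 active = response vs DMSO under 50%, meaning signal dropped by over half, treated as fluorescence quencher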;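 note: labelled aptamer on streptavidin beads without GRK2 as a quench counter-screen; 100% = bead fluorescence of DMSO wells and lower means quenching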
* marks the source's active call; other numbers are inactive results. A selection: hits, their analogues and other compounds. The true share with any hit is near 1.1%.

How did CN(C)C(=O)c1ccc(NC(=O)COC(=O)Cn2cc(C(F)(F)F)ccc2=O)cc1 do in these assays?
GRK2 inh: 2; procasp3 activ: -2; proCasp7 act: -3; CaV13 ICDI inh: -4; aDG glyco act: 0; T cell modulator: 318

How did O=C(c1cccc(S(=O)(=O)N2CCc3ccccc32)c1)N1CCN(c2ccccn2)CC1 do in these assays?
GRK2 inh: 2; procasp3 activ: 6; proCasp7 act: 7; CaV13 ICDI inh: -2; aDG glyco act: 0; T cell modulator: 364; GRK2 inh confirm: 0; Aptamer quench SP: 97

What do the screens show for `CC(OC(=O)Cc1c[nH]c2ccccc12)C(=O)N(C)c1ccccc1` (stereo not drawn)?
GRK2 inh: 9; procasp3 activ: 7; proCasp7 act: 3; CaV13 ICDI inh: -6; aDG glyco act: 1; T cell modulator: 202; GRK2 inh confirm: -1; Aptamer quench SP: 96

What do the screens show for `CC1(C)Cc2c(sc(NC(=O)COc3cccc4ccccc34)c2C#N)C(C)(C)N1`?
GRK2 inh: 63*; procasp3 activ: 2; proCasp7 act: 0; CaV13 ICDI inh: -4; aDG glyco act: 0; T cell modulator: 54; GRK2 inh confirm: -35; Aptamer quench SP: 131

How did C=CCNC(=O)c1ccc(C(=O)c2ccccc2)cc1 do in these assays?
GRK2 inh: 67*; procasp3 activ: -6; proCasp7 act: 9; CaV13 ICDI inh: -3; aDG glyco act: 0; T cell modulator: 313; GRK2 inh confirm: -8; Aptamer quench SP: 99

How did O=C(CCl)N(Cc1cc(=O)[nH]c2ccccc12)c1ccccc1 do in these assays?
GRK2 inh: 2; procasp3 activ: 6; proCasp7 act: -6; CaV13 ICDI inh: -19; aDG glyco act: 1; T cell modulator: 337

What do the screens show for `CCN(CC)P(=O)(Nc1ccc([N+](=O)[O-])cc1)c1c(C)nn(CCC#N)c1NC(=O)c1ccc(Cl)cc1Cl` (stereo not drawn)?
GRK2 inh: 0; procasp3 activ: 0; proCasp7 act: 11; CaV13 ICDI inh: -4; aDG glyco act: -1; T cell modulator: 263

What do the screens show for `CCC(=O)Nc1ccc(C(=O)COC(=O)Cc2ccsc2)cc1`?
GRK2 inh: 48*; procasp3 activ: 1; proCasp7 act: -24; CaV13 ICDI inh: -2; aDG glyco act: 0; T cell modulator: 201; GRK2 inh confirm: -5; Aptamer quench SP: 98

How did COc1cccc(NC(=O)c2cccnn2)c1 do in these assays?
GRK2 inh: 41*; procasp3 activ: -7; proCasp7 act: 3; CaV13 ICDI inh: -2; aDG glyco act: 0; T cell modulator: 354; GRK2 inh confirm: 0; Aptamer quench SP: 98

How did Cc1cccc(-c2nc(CN3CCCC(C(=O)NC4CCCCCC4)C3)c(C)o2)c1 (stereo not drawn) do in these assays?
GRK2 inh: 3; procasp3 activ: 6; proCasp7 act: 3; CaV13 ICDI inh: -4; aDG glyco act: 1; T cell modulator: 211; GRK2 inh confirm: -4; Aptamer quench SP: 103

Results for NS(=O)(=O)c1ccc(NC(=O)CSC2=NC(=O)C(c3ccccc3)C(=O)N2)cc1 (stereo not drawn) ?
GRK2 inh: 100*; procasp3 activ: -6; proCasp7 act: 3; CaV13 ICDI inh: -5; aDG glyco act: 0; T cell modulator: 730; GRK2 inh confirm: -1; Aptamer quench SP: 101

Results for CC(=O)Oc1ccc(-c2cc3ccccc3oc2=O)cc1 ?
GRK2 inh: 3; procasp3 activ: 2; proCasp7 act: 6; CaV13 ICDI inh: -5; aDG glyco act: 0; T cell modulator: inactive

What do the screens show for `CCCN1CCN(C(=O)c2noc3c2COc2ccc(C)cc2-3)CC1`?
GRK2 inh: 59*; procasp3 activ: -8; proCasp7 act: 2; CaV13 ICDI inh: 13; aDG glyco act: 0; T cell modulator: 619; GRK2 inh confirm: -2; Aptamer quench SP: 98

What do the screens show for `O=S(=O)(Nc1ccccc1)c1ccc(-c2cnc(C3CC3)o2)cc1`?
GRK2 inh: 1; procasp3 activ: 3; proCasp7 act: -1; CaV13 ICDI inh: -2; aDG glyco act: 0; T cell modulator: 398

What do the screens show for `CN(CC(=O)NCCc1ccc(S(N)(=O)=O)cc1)S(=O)(=O)c1ccc(Br)s1`?
GRK2 inh: 90*; procasp3 activ: 0; proCasp7 act: 1; CaV13 ICDI inh: -4; aDG glyco act: 0; T cell modulator: 115; GRK2 inh confirm: 2; Aptamer quench SP: 98

How did CSc1c(N(C)C)c(=O)c1=S do in these assays?
CaV13 ICDI inh: -9

Results for COC(=O)CNc1n[nH]c(=S)[nH]c1=O ?
GRK2 inh: 85*; procasp3 activ: 1; proCasp7 act: 4; CaV13 ICDI inh: -4; aDG glyco act: 0; T cell modulator: 376; GRK2 inh confirm: -9; Aptamer quench SP: 99

Results for O=C(NN=C(Cc1ccccc1)Cc1ccccc1)c1ccccc1F ?
GRK2 inh: 86*; procasp3 activ: -5; proCasp7 act: -4; CaV13 ICDI inh: -2; aDG glyco act: 0; T cell modulator: 304; GRK2 inh confirm: 1; Aptamer quench SP: 101

Results for O=[N+]([O-])c1ccc(-c2cn3nc(-c4ccccc4)c(-c4ccccc4)nc3n2)cc1 ?
GRK2 inh: 42*; procasp3 activ: -22; proCasp7 act: -18; CaV13 ICDI inh: inconclusive; aDG glyco act: 0; T cell modulator: 117; GRK2 inh confirm: 28; Aptamer quench SP: 107
